Assay results reported in ChEMBL document CHEMBL1136800 (J Med Chem, 2003).

Columns and labels:
[1] = Increase in intracellular cGMP concentration in atrial natriuretic factor treated rat aortic smooth muscle cells.; type: functional, tissue-based; settings: Aorta
Procedure, shortened: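 Primary rat aortic smooth muscle cells grown in DMEM with 10% FCS and used at confluence (3-5 days). Compound in PBS for 30 min at 37 °C, then ANF 0.1 µM for 10 min at 37 °C. Intracellular cGMP extracted with 65% ethanol and measured by scintillation proximity immunoassay, in triplicate wells; DMSO ≤0.1%. EC50 is the concentration giving half the maximal cGMP increase seen at saturating compound.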

[2] = target: cGMP-specific 3',5'-cyclic phosphodiesterase (Bos taurus, UniProt Q28156); assay: Inhibitory activity against bovine PDE5 (phosphodiesterase-5).
[3] = target: Phosphodiesterase 1 (Bos taurus, UniProt Q01061+P14100); assay: Inhibition of bovine aorta PDE1 (phosphodiesterase 1); type: protein assay
Procedure, shortened: (§1)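 Incubated 30 min at 30 °C under initial-velocity conditions (≤10-15% hydrolysis). Product separated on QAE Sephadex and counted by scintillation; final DMSO 2%.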

[4] = target: cGMP-dependent 3',5'-cyclic phosphodiesterase (Homo sapiens, UniProt O00408); assay: Inhibition of human recombinant PDE2 (phosphodiesterase 2); procedure, shortened: as §1
Chain of cGMP-dependent 3',5'-cyclic phosphodiesterase (O00408 whole entry): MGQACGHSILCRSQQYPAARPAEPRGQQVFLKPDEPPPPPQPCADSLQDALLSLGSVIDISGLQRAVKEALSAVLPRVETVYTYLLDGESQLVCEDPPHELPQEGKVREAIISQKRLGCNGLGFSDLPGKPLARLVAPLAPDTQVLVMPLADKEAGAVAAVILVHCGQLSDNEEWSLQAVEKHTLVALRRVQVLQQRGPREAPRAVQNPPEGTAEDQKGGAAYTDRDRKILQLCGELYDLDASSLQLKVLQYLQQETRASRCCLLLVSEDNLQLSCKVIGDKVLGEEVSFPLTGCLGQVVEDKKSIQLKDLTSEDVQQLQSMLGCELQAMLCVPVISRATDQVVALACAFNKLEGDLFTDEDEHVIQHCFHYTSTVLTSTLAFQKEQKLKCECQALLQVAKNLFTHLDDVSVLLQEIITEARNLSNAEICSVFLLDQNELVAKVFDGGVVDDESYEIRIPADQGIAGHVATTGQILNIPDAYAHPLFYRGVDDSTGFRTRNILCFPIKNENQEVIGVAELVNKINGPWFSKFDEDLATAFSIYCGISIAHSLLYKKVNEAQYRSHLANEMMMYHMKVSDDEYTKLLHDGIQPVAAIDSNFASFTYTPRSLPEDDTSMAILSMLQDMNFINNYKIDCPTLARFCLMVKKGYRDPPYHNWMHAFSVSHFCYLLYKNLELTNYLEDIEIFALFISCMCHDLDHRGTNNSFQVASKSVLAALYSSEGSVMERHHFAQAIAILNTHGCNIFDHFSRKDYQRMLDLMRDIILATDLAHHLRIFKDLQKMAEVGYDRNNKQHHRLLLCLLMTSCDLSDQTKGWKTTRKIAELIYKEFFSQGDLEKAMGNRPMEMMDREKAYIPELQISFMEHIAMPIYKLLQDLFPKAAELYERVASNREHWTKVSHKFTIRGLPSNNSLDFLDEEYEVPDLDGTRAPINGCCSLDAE

[5] = target: Phosphodiesterase 4 (Homo sapiens, UniProt P27815+Q08499+Q07343+Q08493); assay: Inhibition of human recombinant PDE4 (phosphodiesterase 4); type: protein assay; procedure, shortened: as §1
[6] = target: Phosphodiesterase 3B (Bos taurus, UniProt E1BN64); assay: Inhibition of bovine aorta PDE3 (phosphodiesterase 3); procedure, shortened: as §1
Chain of Phosphodiesterase 3B (E1BN64 whole entry): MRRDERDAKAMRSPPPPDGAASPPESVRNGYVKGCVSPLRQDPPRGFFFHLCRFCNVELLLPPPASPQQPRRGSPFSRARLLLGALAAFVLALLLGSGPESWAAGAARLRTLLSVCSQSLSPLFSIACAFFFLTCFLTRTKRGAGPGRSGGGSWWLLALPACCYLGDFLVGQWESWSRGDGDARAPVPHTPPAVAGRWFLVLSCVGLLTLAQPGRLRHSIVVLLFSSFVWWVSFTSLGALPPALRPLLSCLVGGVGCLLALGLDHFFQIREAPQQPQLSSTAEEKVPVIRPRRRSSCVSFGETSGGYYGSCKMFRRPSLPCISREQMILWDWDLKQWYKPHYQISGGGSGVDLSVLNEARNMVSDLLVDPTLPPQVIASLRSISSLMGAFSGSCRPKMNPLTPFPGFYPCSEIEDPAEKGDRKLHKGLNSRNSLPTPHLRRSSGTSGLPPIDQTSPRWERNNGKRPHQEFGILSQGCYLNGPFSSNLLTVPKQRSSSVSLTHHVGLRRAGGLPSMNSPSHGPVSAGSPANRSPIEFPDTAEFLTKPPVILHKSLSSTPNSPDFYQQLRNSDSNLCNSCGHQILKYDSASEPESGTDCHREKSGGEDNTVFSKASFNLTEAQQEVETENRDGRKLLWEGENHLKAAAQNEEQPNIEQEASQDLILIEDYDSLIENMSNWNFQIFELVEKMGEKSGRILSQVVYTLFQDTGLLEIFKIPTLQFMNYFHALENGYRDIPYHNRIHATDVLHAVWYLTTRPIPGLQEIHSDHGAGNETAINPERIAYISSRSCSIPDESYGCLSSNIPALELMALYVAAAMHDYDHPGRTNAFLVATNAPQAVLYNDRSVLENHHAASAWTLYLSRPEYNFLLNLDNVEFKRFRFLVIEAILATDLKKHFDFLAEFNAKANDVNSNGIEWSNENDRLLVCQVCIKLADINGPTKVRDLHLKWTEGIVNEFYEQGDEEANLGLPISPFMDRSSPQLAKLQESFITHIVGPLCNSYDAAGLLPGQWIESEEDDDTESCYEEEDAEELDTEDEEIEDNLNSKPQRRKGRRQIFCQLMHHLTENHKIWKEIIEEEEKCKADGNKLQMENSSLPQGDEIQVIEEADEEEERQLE

COc1ccc([C@H]2c3[nH]c4ccccc4c3C[C@@H]3C(=O)NC(=O)N23)cc1
EC50 [1]: 3 µM
IC50 [2]: 0.02 µM

COc1ccc([C@@H]2c3[nH]c4ccccc4c3C[C@@H]3C(=O)N(C4CCCCC4)C(=O)N23)cc1
EC50 [1]: 0.3 µM
IC50 [2]: 0.007 µM
IC50 [3]: > 10 µM
IC50 [4]: > 10 µM
IC50 [5]: > 10 µM
IC50 [6]: > 10 µM

CCCCN1C(=O)[C@H]2Cc3c([nH]c4ccccc34)[C@@H](c3ccc(Cl)cc3)N2C1=O
EC50 [1]: > 10 µM
IC50 [2]: 0.05 µM

CCCCN1C(=O)[C@H]2Cc3c([nH]c4ccccc34)[C@@H](c3cccnc3)N2C1=O
IC50 [2]: 0.09 µM

CCCCN1C(=O)[C@H]2Cc3c(n(C)c4ccccc34)[C@@H](c3ccc(OC)cc3)N2C1=O
IC50 [2]: > 10 µM

CCN1C(=O)[C@H]2Cc3c([nH]c4ccccc34)[C@@H](c3ccc(OC)cc3)N2C1=O
EC50 [1]: 0.4 µM
IC50 [2]: 0.01 µM

COc1ccc([C@H]2c3[nH]c4ccccc4c3C[C@@H]3C(=O)N(CCc4ccccn4)C(=O)N23)cc1
EC50 [1]: 1.5 µM
IC50 [2]: 0.006 µM

CCCCN1C(=O)[C@H]2Cc3c([nH]c4ccccc34)[C@H](c3ccc(C#N)cc3)N2C1=O
IC50 [2]: 0.3 µM

COc1ccc([C@H]2c3[nH]c4ccccc4c3C[C@@H]3C(=O)N(CCN(C)C)C(=O)N23)cc1
EC50 [1]: 3.5 µM
IC50 [2]: 0.03 µM

COc1ccc([C@H]2c3[nH]c4ccccc4c3C[C@@H]3C(=O)N(C4CCCCC4)C(=O)N23)cc1
EC50 [1]: 0.1 µM
IC50 [2]: 0.003 µM

CCCCN1C(=O)[C@H]2Cc3c([nH]c4ccccc34)[C@@H](c3cccc(Cl)c3)N2C1=O
EC50 [1]: 4 µM
IC50 [2]: 0.05 µM

COc1ccc([C@@H]2c3[nH]c4ccccc4c3C[C@@H]3C(=O)N(Cc4ccccc4)C(=O)N23)cc1
EC50 [1]: 0.15 µM
IC50 [2]: 0.004 µM
IC50 [3]: > 10 µM
IC50 [4]: > 10 µM
IC50 [5]: > 10 µM
IC50 [6]: > 10 µM

CCCCN1C(=O)[C@H]2Cc3c([nH]c4ccccc34)[C@@H](c3ccc(C#N)cc3)N2C1=O
IC50 [2]: 0.9 µM

CCCCN1C(=O)[C@H]2Cc3c([nH]c4ccccc34)[C@@H](c3ccoc3)N2C1=O
IC50 [2]: 0.1 µM

CCCCN1C(=O)[C@H]2Cc3c([nH]c4ccccc34)[C@@H](c3ccncc3)N2C1=O
IC50 [2]: 0.3 µM
IC50 [3]: 2 µM
IC50 [5]: > 10 µM
IC50 [6]: > 10 µM

CCN1C(=O)[C@H]2Cc3c([nH]c4ccccc34)[C@H](c3ccc(OC)cc3)N2C1=O
EC50 [1]: 1.5 µM
IC50 [2]: 0.007 µM

CCCCN1C(=O)[C@H]2Cc3c([nH]c4ccccc34)[C@@H](c3ccsc3)N2C1=O
IC50 [2]: 0.03 µM

CCCCN1C(=O)[C@H]2Cc3c([nH]c4ccccc34)[C@H](c3ccccc3)N2C1=O
EC50 [1]: 2 µM
IC50 [2]: 0.02 µM

CCCCN1C(=O)[C@H]2Cc3c([nH]c4ccccc34)[C@H](c3ccc(OC)cc3)N2C1=O
EC50 [1]: 1 µM
IC50 [3]: > 10 µM
IC50 [4]: > 10 µM
IC50 [5]: > 10 µM
IC50 [6]: > 10 µM

COc1ccc([C@H]2c3[nH]c4ccccc4c3C[C@@H]3C(=O)N(Cc4cccnc4)C(=O)N23)cc1
EC50 [1]: 5.5 µM
IC50 [2]: 0.02 µM

COc1ccc([C@H]2c3[nH]c4ccccc4c3C[C@@H]3C(=O)N(Cc4ccccc4)C(=O)N23)cc1
EC50 [1]: > 10 µM
IC50 [2]: 0.018 µM

COc1ccc([C@@H]2c3[nH]c4ccccc4c3C[C@@H]3C(=O)N(C)C(=O)N23)cc1
EC50 [1]: 1 µM
IC50 [2]: 0.01 µM

CCCCN1C(=O)[C@H]2Cc3c([nH]c4ccccc34)[C@H](c3ccc(Cl)cc3)N2C1=O
EC50 [1]: 1.5 µM
IC50 [2]: 0.02 µM

COc1ccc([C@H]2c3[nH]c4ccccc4c3C[C@@H]3C(=O)N(CCN4CCCC4)C(=O)N23)cc1
EC50 [1]: 10 µM
IC50 [2]: 0.1 µM

CCCCN1C(=O)[C@H]2Cc3c([nH]c4ccccc34)[C@@H](c3ccc(OC)cc3)N2C1=O
EC50 [1]: 0.7 µM
IC50 [3]: > 10 µM
IC50 [4]: > 10 µM
IC50 [5]: > 10 µM
IC50 [6]: > 10 µM

CCCCN1C(=O)[C@H]2Cc3c([nH]c4ccccc34)[C@@H](c3ccccc3)N2C1=O
EC50 [1]: 5 µM
IC50 [2]: 0.06 µM

CCOC(=O)c1cc2c(cn1)[nH]c1ccccc12
IC50 [2]: 0.8 µM

CCCCN1C(=O)[C@H]2Cc3c([nH]c4ccccc34)[C@H](c3cccc(Cl)c3)N2C1=O
EC50 [1]: > 10 µM
IC50 [2]: 0.05 µM

CCCCN1C(=O)[C@H]2Cc3c([nH]c4ccccc34)[C@H](c3ccccc3OC)N2C1=O
IC50 [2]: 1 µM

CCCOc1ccccc1-c1nc2[nH]nnc2c(=O)[nH]1 [ZAPRINAST]
IC50 [3]: 2.6 µM
IC50 [6]: > 10 µM
